# Compounds with a hit are over-represented: about 3.4% of the library has one in this group of screens.
# ANO1 block: inhibitors of mouse TMEM16A calcium-activated chloride channel; Q8BHY3; HEK293 TMEM16A/YFP iodide influx fluorescence, ionomycin; normalized B-score (activity score, 25-100; higher = stronger inhibition) at 10 µM; 310,000 compounds, 1.2% hits; AID 588511;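 active means ratio plate-corrected score three or more library SD toward inhibition, starting fluorescence score within five deviations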;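 further: score derived from kinetic fluorescence span divided by baseline fluorescence per well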
# MIN6 prolif: MIN6 beta-cell proliferation induction. MIN6 cells proliferation, ATPlite luminescence, 48 h; cells starved in 0.2% serum; 100% = growth in 10% serum. proliferation, % at 10 µM. 330,000 compounds, 0.29% hits. AID 2380;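 active means compounds whose signal lies at least 3.5 SD above the mean of all wells on their plate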;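 further: 0% = DMSO-treated cells in low-serum medium and 100% = 10% serum control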
# ANO1 activ: activators or potentiators of mouse TMEM16A chloride channel. Q8BHY3. HEK293 TMEM16A/YFP-H148Q/I152L, iodide quench fluorescence; hits give low values. B-score at 10 µM. 340,000 compounds, 0.3% hits. AID 623877;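 active means fluorescence-ratio B-score plate-corrected deviation score at least 3 library SD below zero, with starting fluorescence score within 5 deviations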;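 further: channel opened by trigger with iodide after compound preincubation; score built on the fluorescence ratio of max minus min over baseline; more negative score means more quench and so TMEM16A activation or potentiation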
# MC4R antag cAMP: human MC4R antagonism in cAMP assay; P32245; 360,000 compounds, 0.48% hits; inhibition, % at 6.5 µM; AID 540295; MC4R-expressing cells, MTII-stimulated cAMP, LANCE TR-FRET;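 active means inhibition above its plate's cutoff, the mean of tested wells on that plate plus 3 SD, cut at about 29% in these data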;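 further: 0% = Melanotan II alone and 100% = Melanotan II plus saturating MCL0020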
#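 System – human MC4R-expressing U2OS cells · Also added – Melanotan II · Dosing – one concentration, 6.5 µM nominal · Timing – 30-min compound, 1-h challenge, 1-h detection, room temperature · Measured by – Eu-cAMP/anti-cAMP TR-FRET, emission 671 nm · Replicates – singlicate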
# MC4R barr agon: agonists of human melanocortin 4 receptor (MC4R) beta-arrestin; 360,000 compounds, 0.98% hits; P32245; activation, % at 8.9 µM; U2OS MC4R beta-arrestin complementation, luminescence; percent of melanotan II response, DMSO zero; AID 540308;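 active means activation above a per-plate cutoff, the mean activation of sample wells on that plate plus 3 SD, cut at about 8% in these data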
# HTR2A ag: agonists of mouse serotonin 5-HT2A receptor (HTR2A); P35363; AID 624169; CHO-K1 mHTR2A beta-arrestin complementation, luminescence; percent of 30 µM serotonin response; 360,000 compounds, 0.66% hits; activation, % at 7.6 µM;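 active means activation above a run cutoff, the mean activation of all tested compounds plus 3 SD, cut at about 14% in these data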;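 further: 0% = plate median of compound wells and 100% = 30 µM serotonin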
# Target sequence (P35363 whole entry, looked up): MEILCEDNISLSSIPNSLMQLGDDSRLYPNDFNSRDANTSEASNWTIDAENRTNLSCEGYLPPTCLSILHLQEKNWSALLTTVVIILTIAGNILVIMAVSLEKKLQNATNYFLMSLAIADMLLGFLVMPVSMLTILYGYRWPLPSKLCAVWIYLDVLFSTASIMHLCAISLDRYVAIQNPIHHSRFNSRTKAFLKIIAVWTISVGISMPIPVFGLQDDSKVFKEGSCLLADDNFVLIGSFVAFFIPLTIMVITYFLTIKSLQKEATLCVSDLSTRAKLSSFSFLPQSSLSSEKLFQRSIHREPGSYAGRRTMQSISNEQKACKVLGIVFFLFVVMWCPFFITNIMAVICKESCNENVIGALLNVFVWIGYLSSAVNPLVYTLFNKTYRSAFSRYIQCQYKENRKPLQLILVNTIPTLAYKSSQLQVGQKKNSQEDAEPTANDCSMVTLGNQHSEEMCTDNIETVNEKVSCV
# * = called active by the depositor; i = inactive; · = no result shown.
SMILES,ANO1 block,MIN6 prolif,ANO1 activ,MC4R antag cAMP,MC4R barr agon,HTR2A ag
COc1ccc(Cl)cc1NC(=S)NCCSc1ccc(C)cc1,100*,-6.4,i,14.6,4.0,-5.8
CC1(C)OC(=O)C2=C(C[C@@H](CCc3ccccc3)O[C@H]2CCc2cccc(Cl)c2)O1,·,·,·,·,·,-3.6
NC(=O)C[C@H](N)c1cn([C@@H](CC(N)=O)C(=O)N2CCNCC2)nn1,i,1.4,-10*,6.9,0.8,-0.9
Nc1ccc2c(Cl)cc(Cl)cc2c1,·,·,·,-7.6,0.8,-2.2
Cn1cc([N+](=O)[O-])c(C(=O)Nc2ccc(-c3nc4ccccc4o3)cc2)n1,i,1.4,i,7.1,13.3*,4.6
C#CCOCCOCCOCCNc1nc(N2CCN(C(=O)CCCCCCCCCCNC(=O)[C@H](CCCCN)n3cc(CCO)nn3)CC2)nc(N2CCN(C(=O)CCCCCCCCCCNC(=O)[C@H](CCCCN)n3cc(C[C@@H](C)CC)nn3)CC2)n1,100*,-7.3,·,·,·,·
COC(=O)CC1(C(=O)OC)Nc2cc(Cl)c(Cl)cc2S(=O)(=O)N1O (stereo unspecified),·,·,·,27.7,-1.1,-4.7
CN(Cc1ccccc1)c1nccn2ccnc12,·,·,·,0.2,2.0,2.2
CC(C)(C)c1ccc(CC(=O)N2CCC2(C)C(=O)N2CCCCC2)cc1 (stereo unspecified),·,·,·,-3.0,0.2,2.4
COc1ccc(/C=N/NC(=O)c2nc(Cl)c(Cl)c(N)c2Cl)cc1COc1ccc(F)cc1F,i,-3.9,i,-7.7,10.6*,5.6
Cc1ccc2nc(-c3cccc(Br)c3)c(Cc3ccccc3)n2c1,·,·,·,·,·,-5.3
Cc1occc1-c1nnc(SCC(=O)NCc2cccs2)n1CC1CCCO1 (stereo unspecified),·,·,-9.53*,-6.8,-1.6,-1.2
COc1ccc(/C=N/NC(=O)c2cc(Br)ccc2O)cc1Cn1cc(Cl)cn1,100*,-4.5,i,4.8,-3.7,-3.2
CCCCn1c(N)c(N(CC)C(=O)C2=COCCO2)c(=O)[nH]c1=O,i,-0.6,i,11.3,-2.1,2.1
CCN(CC(=O)Nc1c(F)cccc1F)C(=O)CCCc1cccs1,·,2.9,-39.3*,-5.8,0.5,-3.9
CC(=O)c1ccc(N2CCN(S(=O)(=O)c3ccc4c(c3)CC(C)N4C(=O)C3CC3)CC2)cc1 (stereo unspecified),i,-4.6,i,1.7,-1.2,-5.7
CN(Cc1ccccc1)C(=O)c1[nH]cnc1C(=O)N[C@@H](Cc1ccccc1)C(=O)OCc1ccccc1,i,-7.7,i,0.7,3.9,22.6*
O=C(Nc1ccc(Br)cc1)N1CCCCCCC1,i,-0.4,i,-0.7,-0.6,-3.3
Cc1nn(C)c(Cl)c1CN1CCC(CO)(CCOc2ccccc2)CC1,i,1.0,i,2.0,2.4,-1.2
CCOC(=O)C1(C)CCCN(C(=O)c2cc(C)oc2C)C1 (stereo unspecified),·,·,·,-4.4,-0.9,-1.7
CCCCCCCCCCCCN1[C@@H](CC(=O)O)c2cc(C(F)(F)F)ccc2S1(=O)=O,100*,-7.8,i,2.4,3.8,-1.7
O=C(COC(=O)c1cccc(F)c1)NC(=O)NC1CCCC1,·,-3.2,i,6.3,1.6,8.1
COCOCCn1cc(CN2CCS(=O)(=O)N(Cc3ccc(-c4ccc(OC)cc4)cc3)C(C)C2=O)nn1 (stereo unspecified),·,·,·,0.1,-0.9,-0.5
Cc1ccc(S(=O)(=O)N(C(=N)N)c2nc(N(C)C)nc(N(C)C)n2)cc1,i,3.1,i,11.2,0.9,-0.3
CCOc1ccc(N2C(=O)/C(=C/c3cccs3)N(CC(=O)OC)C2=S)cc1,i,-4.5,i,3.9,20.0*,1.5
SMILES,ANO1 block,MIN6 prolif,ANO1 activ,MC4R antag cAMP,MC4R barr agon,HTR2A ag
Nc1nc(Cl)cc(N2CCC(c3cc(-c4ccc(Cl)cc4)n[nH]3)CC2)n1,100*,-5.8,i,19.1,4.8,8.7
Cc1ccc(-c2cc(C(=O)N/N=C/c3c[nH]c4ccccc34)[nH]n2)cc1,·,·,-5.44*,-21.5,-0.3,-5.5
CCOC(=O)Cn1c(=NC(=O)c2cccs2)sc2cc(C(=O)OC)ccc21,i,-0.4,i,4.1,1.3,3.1
CCOc1ccc(S(=O)(=O)N2CCN(C(=O)c3cc4ccccc4o3)CC2)cc1,·,-3.4,i,-2.7,-3.2,-2.9
CC(C)COc1ccc(CSCCNC(=S)Nc2ccccc2)cc1,100*,-3.9,i,-3.3,1.6,-2.1
Cc1ccccc1SCC(=O)Nc1cc(C(F)(F)F)ccc1N1CCOCC1,100*,-7.2,i,12.5,0.8,-7.0
CCOC(=O)Nc1cccc(NC(=O)c2ccccc2F)c1,i,-2.6,-10.1*,8.1,-2.4,2.9
O=S(=O)(NC1=NCCCCC1)c1ccc(F)cc1F,·,0.3,i,3.2,-2.6,2.7
O=C(O)CC(CC(=O)N1CCN(C(=O)c2ccco2)CC1)c1ccccc1 (stereo unspecified),i,-4.0,i,4.8,-1.6,0.0
COc1cc(-c2nc3ccc4ccccc4c3c3c2CCC3)cc(OC)c1O,i,-5.2,i,20.2,4.9,14.0
COC(=O)c1ccc(N/C=C/C(=O)c2ccccc2)cc1,i,-3.5,i,18.6,1.1,-0.3
CN(Cc1cccs1)C(=O)CCc1c[nH]c2ccccc12,i,-0.8,i,3.7,-4.3,3.0
CCC1C(=O)CC(c2ccc([N+](=O)[O-])cc2)NC1c1ccc([N+](=O)[O-])cc1 (stereo unspecified),i,-1.6,-5.53*,13.8,0.8,-0.1
Cc1ccc(-n2ncc3c(NCc4cccnc4)ncnc32)cc1C,25*,-3.8,i,4.5,0.8,-5.3
CCCCN1C(=O)C(CC(=O)NCCN2CCOCC2)CC(C(=O)N(C)C)=C1C (stereo unspecified),·,·,·,2.2,1.9,-4.4
Cc1nc2nc(CSc3ccc(Cl)cc3)cc(=O)n2[nH]1,i,-1.3,i,7.9,0.1,5.1
CC(OC(=O)c1cccc(O)c1)C(=O)N(C)Cc1ccccc1 (stereo unspecified),i,-3.4,i,5.0,-3.0,-1.6
COc1ccc(C(=O)NC(=S)Nc2ccc(S(N)(=O)=O)cc2)cc1,i,-4.8,i,6.5,-2.5,4.2
O=C(NCCN1CCN(c2ccccc2)CC1)c1ccc2c(c1)[nH]c(=S)n1c3ccccc3nc21,i,-5.1,i,8.3,8.9*,-1.0
CCCCCCSc1nnc(-c2cnn(-c3ccccc3)c2-n2cccc2)n1C,100*,-3.4,i,3.9,-0.4,0.9
